ChEMBL document CHEMBL5058577, “EUbOPEN Chemogenomics Library 2 (Multiplex)” (2022)

Test system: Fibroblast
Test: Multiplex assay against human fibroblast
Type: toxicity, cell-based
Summary of the method: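 Cells were classed with CellPathfinder machine-learning gating, first as Hoechst high-intensity objects or normal cells, then (normal cells) as healthy, pyknosed or fragmented nuclei, and finally (pyknosed cells) as mitotic or apoptotic. Staining of live cells at seeding used Hoechst33342, BioTracker Green Microtubule Cytoskeleton Dye, MitoTracker Red and Annexin V Alexa Fluor 680, with imaging on a CQ1 microscope at 37°C and 5% CO2 after compound addition. Tubulin, mitochondrial-mass and membrane-permeability phenotypes are per cents of healthy-nucleus cells.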

[1] = 12 h, 1 µM, compound concentration 1 uM, replicate 1
[2] = 12 h, 1 µM, compound concentration 1 uM, replicate 2
[3] = 12 h, 10 µM, compound concentration 10 uM, replicate 1
[4] = 12 h, 10 µM, compound concentration 10 uM, replicate 2
[5] = 24 h, 1 µM, compound concentration 1 uM, replicate 1
[6] = 24 h, 1 µM, compound concentration 1 uM, replicate 2
[7] = 24 h, 10 µM, compound concentration 10 uM, replicate 1
[8] = 24 h, 10 µM, compound concentration 10 uM, replicate 2
[9] = 48 h, 1 µM, compound concentration 1 uM, replicate 1
[10] = 48 h, 1 µM, compound concentration 1 uM, replicate 2
[11] = 48 h, 10 µM, compound concentration 10 uM, replicate 1
[12] = 48 h, 10 µM, compound concentration 10 uM, replicate 2

Q: Which results are given for CC[C@@H](C)Nc1nc(C)nc2c(-c3ccc(OC)nc3C)c(C)nn12 [PEXACERFONT]?
A: Population Apoptotic (%) [1]: 40%; Population Fragmented Nuclei (%) [1]: 12%; Population Healthy Nuclei (%) [1]: 66%; Population Hoechst High Intensity Objects (%) [1]: 1%; Population Membrane Permeable-Phenotype (%) [1]: 2%; Population Mitochondria Different-Phenotype (%) [1]: 4%; Population Mitotic Cells (%) [1]: 60%; Population Normal (%) [1]: 98%; Population Pyknosed Nuclei (%) [1]: 20%; Population Tubulin-Different-Phenotype (%) [1]: 35%; Total Cell Count [1]: 147; Population Apoptotic (%) [2]: 25%; Population Fragmented Nuclei (%) [2]: 32%; Population Healthy Nuclei (%) [2]: 44%; Population Hoechst High Intensity Objects (%) [2]: 2%; Population Membrane Permeable-Phenotype (%) [2]: 15%; Population Mitotic Cells (%) [2]: 75%; Population Normal (%) [2]: 97%; Population Pyknosed Nuclei (%) [2]: 24%; Population Tubulin-Different-Phenotype (%) [2]: 65%; Total Cell Count [2]: 103; Population Apoptotic (%) [3]: 43%; Population Fragmented Nuclei (%) [3]: 15%; Population Healthy Nuclei (%) [3]: 55%; Population Hoechst High Intensity Objects (%) [3]: 2%; Population Membrane Permeable-Phenotype (%) [3]: 0%; Population Mitochondria Different-Phenotype (%) [3]: 19%; Population Mitotic Cells (%) [3]: 56%; Population Normal (%) [3]: 97%; Population Pyknosed Nuclei (%) [3]: 29%; Population Tubulin-Different-Phenotype (%) [3]: 62%; Total Cell Count [3]: 143; Population Apoptotic (%) [4]: 38%; Population Fragmented Nuclei (%) [4]: 21%; Population Healthy Nuclei (%) [4]: 40%; Population Hoechst High Intensity Objects (%) [4]: 8%; Population Membrane Permeable-Phenotype (%) [4]: 7%; Population Mitochondria Different-Phenotype (%) [4]: 9%; Population Mitotic Cells (%) [4]: 61%; Population Normal (%) [4]: 91%; Population Pyknosed Nuclei (%) [4]: 38%; Population Tubulin-Different-Phenotype (%) [4]: 68%; Total Cell Count [4]: 147; Population Apoptotic (%) [5]: 52%; Population Fragmented Nuclei (%) [5]: 16%; Population Healthy Nuclei (%) [5]: 70%; Population Hoechst High Intensity Objects (%) [5]: 1%; Population Membrane Permeable-Phenotype (%) [5]: 0%; Population Mitochondria Different-Phenotype (%) [5]: 3%; Population Mitotic Cells (%) [5]: 47%; Population Normal (%) [5]: 98%; Population Pyknosed Nuclei (%) [5]: 13%; Population Tubulin-Different-Phenotype (%) [5]: 38%; Total Cell Count [5]: 157; Population Apoptotic (%) [6]: 47%; Population Fragmented Nuclei (%) [6]: 35%; Population Healthy Nuclei (%) [6]: 42%; Population Hoechst High Intensity Objects (%) [6]: 3%; Population Membrane Permeable-Phenotype (%) [6]: 20%; Population Mitochondria Different-Phenotype (%) [6]: 2%; Population Mitotic Cells (%) [6]: 52%; Population Normal (%) [6]: 96%; Population Pyknosed Nuclei (%) [6]: 22%; Population Tubulin-Different-Phenotype (%) [6]: 61%; Total Cell Count [6]: 108; Population Apoptotic (%) [7]: 37%; Population Fragmented Nuclei (%) [7]: 16%; Population Healthy Nuclei (%) [7]: 56%; Population Hoechst High Intensity Objects (%) [7]: 1%; Population Membrane Permeable-Phenotype (%) [7]: 2%; Population Mitochondria Different-Phenotype (%) [7]: 10%; Population Mitotic Cells (%) [7]: 62%; Population Normal (%) [7]: 98%; Population Pyknosed Nuclei (%) [7]: 27%; Population Tubulin-Different-Phenotype (%) [7]: 68%; Total Cell Count [7]: 139; Population Apoptotic (%) [8]: 38%; Population Fragmented Nuclei (%) [8]: 18%; Population Healthy Nuclei (%) [8]: 47%; Population Hoechst High Intensity Objects (%) [8]: 7%; Population Membrane Permeable-Phenotype (%) [8]: 20%; Population Mitochondria Different-Phenotype (%) [8]: 6%; Population Mitotic Cells (%) [8]: 61%; Population Normal (%) [8]: 92%; Population Pyknosed Nuclei (%) [8]: 33%; Population Tubulin-Different-Phenotype (%) [8]: 76%; Total Cell Count [8]: 143; Population Apoptotic (%) [9]: 54%; Population Fragmented Nuclei (%) [9]: 15%; Population Healthy Nuclei (%) [9]: 69%; Population Hoechst High Intensity Objects (%) [9]: 8%; Population Membrane Permeable-Phenotype (%) [9]: 1%; Population Mitochondria Different-Phenotype (%) [9]: 0%; Population Mitotic Cells (%) [9]: 45%; Population Normal (%) [9]: 91%; Population Pyknosed Nuclei (%) [9]: 15%; Population Tubulin-Different-Phenotype (%) [9]: 30%; Total Cell Count [9]: 160; Population Apoptotic (%) [10]: 25%; Population Fragmented Nuclei (%) [10]: 40%; Population Healthy Nuclei (%) [10]: 45%; Population Hoechst High Intensity Objects (%) [10]: 1%; Population Membrane Permeable-Phenotype (%) [10]: 26%; Population Mitochondria Different-Phenotype (%) [10]: 4%; Population Mitotic Cells (%) [10]: 75%; Population Normal (%) [10]: 98%; Population Pyknosed Nuclei (%) [10]: 14%; Population Tubulin-Different-Phenotype (%) [10]: 52%; Total Cell Count [10]: 113; Population Apoptotic (%) [11]: 87%; Population Fragmented Nuclei (%) [11]: 23%; Population Healthy Nuclei (%) [11]: 53%; Population Hoechst High Intensity Objects (%) [11]: 3%; Population Membrane Permeable-Phenotype (%) [11]: 0%; Population Mitochondria Different-Phenotype (%) [11]: 14%; Population Mitotic Cells (%) [11]: 12%; Population Normal (%) [11]: 96%; Population Pyknosed Nuclei (%) [11]: 22%; Population Tubulin-Different-Phenotype (%) [11]: 62%; Total Cell Count [11]: 144; Population Apoptotic (%) [12]: 52%; Population Fragmented Nuclei (%) [12]: 32%; Population Healthy Nuclei (%) [12]: 50%; Population Hoechst High Intensity Objects (%) [12]: 4%; Population Membrane Permeable-Phenotype (%) [12]: 12%; Population Mitochondria Different-Phenotype (%) [12]: 9%; Population Mitotic Cells (%) [12]: 47%; Population Normal (%) [12]: 95%; Population Pyknosed Nuclei (%) [12]: 16%; Population Tubulin-Different-Phenotype (%) [12]: 76%; Total Cell Count [12]: 134
